High-throughput results (PubChem BioAssay)
AI-2 QS modul: modulates the Vibrio harveyi AI-2 quorum sensing system. Vibrio harveyi JMH597 AI-2 luminescence/OD600 ratio, 9 h; stronger effect = lower value; strain lacks LuxN and CqsS sensors; 0 = neutral-control median. activity change, % at 7.5 µM. 300,000 tested, 0.4% active; in the data active = activity change below about -75%, passing the limit was not always enough;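 note: luminescence divided by OD600 gain over 9 h not by final OD600 alone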
GSK3 alpha inh: blocks human GSK-3 alpha kinase; ADP-Glo luminescence, 60 min; P49840; 320,000 tested, 0.1% active; inhibition, % at 10 µM;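 active = more than half of replicates show inhibition above 20%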;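 note: GST-tagged GSK-3 alpha with peptide substrate and 25 µM ATP; 0% = DMSO neutral wells and 100% = GW8510 positive control wells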
Target sequence (P49840 whole entry, looked up): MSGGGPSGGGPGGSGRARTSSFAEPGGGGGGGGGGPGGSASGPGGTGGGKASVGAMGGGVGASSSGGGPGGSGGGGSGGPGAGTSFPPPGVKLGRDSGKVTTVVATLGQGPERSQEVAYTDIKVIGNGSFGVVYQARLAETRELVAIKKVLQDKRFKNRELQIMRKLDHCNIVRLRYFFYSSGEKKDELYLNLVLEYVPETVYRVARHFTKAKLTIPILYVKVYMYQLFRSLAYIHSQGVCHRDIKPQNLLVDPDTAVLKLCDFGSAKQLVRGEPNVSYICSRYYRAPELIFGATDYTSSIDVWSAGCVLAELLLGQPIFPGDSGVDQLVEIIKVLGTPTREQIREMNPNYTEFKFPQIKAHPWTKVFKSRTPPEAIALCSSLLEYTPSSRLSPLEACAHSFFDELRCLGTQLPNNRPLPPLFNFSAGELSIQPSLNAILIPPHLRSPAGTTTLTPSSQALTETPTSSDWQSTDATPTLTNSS
CR mimetic SO: yeast age-related superoxide inhibition as caloric restriction mimetic. S. cerevisiae aged cells, superoxide DHE fluorescence; stronger effect = lower value. superoxide response (% of plate mean), % at 10 µM. 330,000 tested, 0.18% active. AID 2690;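 active = superoxide response under a set limit, about three screen SD below normal, cut at about 65% in these data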;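 note: yeast aged for seven days with compound at 30 °C before DHE staining; 100% = average MFI of all compound-treated wells on the plate with controls excluded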
PolyA inhibitor: inhibitors of polyadenylation in S. cerevisiae; 300,000 tested, 0.02% active; activity score, % at 12 µM; S. cerevisiae SKY197-pL101 polyadenylation reporter, beta-gal luminescence; efflux-impaired pdr1/pdr3 knockout yeast; score 100 = 6 SD above DMSO;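 active = lowest replicate activity score at least 50, where 100 means six control SD above control mean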;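 note: yeast exposed to compound for 9 h at 30 °C; higher score means more reporter readthrough which indicates perturbed polyadenylation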
STK33 inh: blocks human STK33 kinase activity | Q9BYT3 | purified STK33, MBP phosphorylation, ADP-Glo luminescence | inhibition, % at 10 µM | 320,000 tested, 0.073% active | AID 2661;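 active = inhibition at or above 25%, using the most active replicate where run in duplicate; inactive = inhibition below 25%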
GSK3beta inhib: blocks human GSK3beta kinase activity. GST-GSK3beta kinase, ADP-Glo luminescence, 60 min; stronger effect = lower value. P49841. 300,000 tested, 0.038% active. AID 2097. activity score (negative = inhibition), % at 10 µM;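 active = more than half of replicate wells score below -50%, meaning over 50% inhibition versus plate controls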;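 note: 0% = median DMSO wells and -100% = median GW8510 positive control wells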
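Assay system: GST-tagged human GSK3beta kinase, cell-free; Input: 1.6 ng GSK3beta; Medium: Tris/MgCl2 kinase buffer; Timing: 60 min enzyme reaction, room temperature; Signal: ADP-Glo luminescence quantifying ADP generated by kinase; Evaluation: score relative to plate controls; Benchmarks: DMSO neutral wells and GW8510 at 20 µM as positive.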
CR mimetic CP: yeast aging superoxide inhibition, cherry pick confirmation. superoxide response (% of plate), % at 10 µM. S. cerevisiae aging, superoxide DHE fluorescence; stronger effect = lower value. AID 434994. shares compounds with CR mimetic SO. 850 tested, 1% active;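 active = superoxide signal below 65% of the plate average of sample wells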;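 note: cells aged with compound for 7 days at 30 degrees C before staining; 100% equals mean DHE fluorescence of all compound wells on the plate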
DHE fluor count: counter-screen for compounds affecting DHE oxidation and fluorescence in yeast | shares compounds with CR mimetic SO | S. cerevisiae BY4741, flow cytometry; stronger effect = lower value | fluorescence response, % at 10 µM | 850 tested, under 10 active;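 active = fluorescence response below 15%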;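 note: percent of the mean fluorescence averaged over all compound wells on the plate; lower means stronger quenching of DHE signal or ROS scavenging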
The depositor's hits bear a star; ? = inconclusive; . = no result shown. Shown are actives, neighbours in structure and some others; about 0.72% of the full set was active somewhere.

SMILES	AI-2 QS modul	GSK3 alpha inh	CR mimetic SO	PolyA inhibitor	STK33 inh	GSK3beta inhib	CR mimetic CP	DHE fluor count
O=C(CCCN1C(=O)NC2(CCCC2)C1=O)NCc1ccccc1	.	-2	108	.	0	.	.	.
CCC(C)(C)NC(=O)C(c1ccc(OC)cc1)N(C(=O)CCC(=O)Nc1cc(C)on1)c1ccc2c(c1)OCO2 (stereo not given)	30	-1	121	11	-1	2	.	.
CCn1c2ccccc2c2cc(NC(=O)CC(C)=O)ccc21	11	-1	95	6	-1	2	101	93
CCSc1nc(O)cc(=O)[nH]1	34	0	97	-2	-2	4	.	.
CC(NC(=O)C(NS(=O)(=O)c1cccs1)C(C)C)c1ccc(S(N)(=O)=O)cc1 (stereo not given)	.	-2	82	.	0	.	.	.
CCN(CC(=O)NCc1cccs1)CC(=O)Nc1ccccc1C	.	-1	110	.	0	.	.	.
COc1cc(SC)ccc1C(=O)N1CCN(c2ccccc2F)CC1	28	.	121	-19	-1	3	120	119
Cc1nn(-c2ccccc2)c(N2CCCC2)c1/C=N/Nc1ccc(S(N)(=O)=O)cc1[N+](=O)[O-]	26	0	60*	12	-1	-1	93	101
Cc1c(C(=O)N2CCN(c3ccccn3)CC2)cccc1[N+](=O)[O-]	28	-1	86	10	0	1	.	.
C=C1c2ccccc2S(=O)(=O)N(Cc2ccccc2)C1COCc1ccccc1 (stereo not given)	13	5	103	6	1	1	.	.
Cc1ccc(CNC(=O)Cn2nnc(C(=O)Nc3cc(C)ccc3C)c2N)cc1	13	-1	57*	2	-2	0	99	105
CCC1(c2ccccc2)NC(=O)N(CC(=O)Nc2cccnc2Cl)C1=O (stereo not given)	.	2	100	.	-1	.	.	.
OC(COCC(F)(F)C(F)(F)C(F)(F)C(F)F)Cn1c2ccc(Cl)cc2c2cc(Cl)ccc21 (stereo not given)	46	-4	97	-12	-1	-1	109	93
COc1cc(C(=O)NCCC(=O)NCCCN2CCCCC2C)cc(OC)c1OC (stereo not given)	16	-5	62*	23	-1	-1	123	112
COc1ccc(/C=N/NC(=O)CCN2CCN(c3ccccc3)CC2)c(OC)c1OC	8	7	62*	2	5	3	108	106
Cc1ccccc1NC(=O)c1nc(S(C)(=O)=O)ncc1Cl	.	-1	108	0	-3	.	99	91
CCCCCCN1C=CC(=C2C(=O)c3ccccc3C2=O)C=C1	10	-3	110	-3	-1	-5	.	.
CCn1c(SCC(=O)Nc2ccc(OC)c(OC)c2)nnc1-c1cccs1	11	3	97	-9	1	6	119	105
CSc1ccccc1NC(=O)CN1CCN(c2ccccn2)CC1	-14	-2	97	-16	0	10	99	101
COC(=O)C1=C(C)NC(=S)NC1c1ccc(-c2cc(Cl)ccc2Cl)o1 (stereo not given)	10	-3	103	13	-1	-1	.	.
CNC(=O)COc1ccc(Nc2nnc(-c3ccc(C)c(S(N)(=O)=O)c3)c3ccccc23)cc1	10	-2	42*	9	0	-3	101	92
Cc1cc(C)nc(CCNC(=O)C2CCC(=O)N(Cc3ccccc3F)C2)n1 (stereo not given)	8	2	65*	-3	0	-3	95	95
COC(=O)C1=C(C(=O)OC)[C@@H]2N(Cc3ccccc3)c3ccccc3[C@@]23C[C@@H](C(=O)OC)N(C(=O)C2CCC2)C3=N1	20	2	116	7	0	0	.	.
Cc1cc([N+](=O)[O-])nn1Cc1ccc(C(=O)N/N=C/c2ccc(O)cc2O)cc1	15	0	65*	-4	-2	0	94	94
Cc1nc2ccc(NC(=O)c3nn(CC(C)C)c(=O)c4ccccc34)cc2s1	8	3	57*	-3	-1	2	114	122
SMILES	AI-2 QS modul	GSK3 alpha inh	CR mimetic SO	PolyA inhibitor	STK33 inh	GSK3beta inhib	CR mimetic CP	DHE fluor count
Cc1ccc(NC2=NCCC2)cc1Cl	7	1	65*	0	-2	-1	91	100
O=C(O)C1CCCN1S(=O)(=O)c1ccc(Cl)cc1 (stereo not given)	10	-4	95	-4	-1	-2	107	98
CC(=O)Nc1ccc(NC(=O)CSc2ccc([N+](=O)[O-])cn2)cc1	16	-1	118	4	-1	-1	.	.
CN(C(=O)CN1CCN(c2ccc([N+](=O)[O-])cn2)CC1)c1ccccc1	40	16	130	-3	16	1	96	103
Cc1ccc(N=C2NC(=O)/C(=C/c3cccs3)S2)cc1C	23	-14	59*	-11	-2	1	94	90
O=c1cc2c(nn1Cc1ccc(F)cc1)-c1ccccc1CC2	21	-3	59*	-43	-2	-2	97	88
O=C(O)CN(c1ccccc1F)S(=O)(=O)c1ccccc1	6	3	95	7	0	-2	94	94
CC(C)Nc1ncnc2c1cnn2-c1ccc(Cl)cc1	31	-3	98	1	-2	-1	90	91
COc1ccc2nc(Nc3nc(C)c(CCC(C)C)c(=O)[nH]3)nc(C)c2c1	33	0	65*	16	1	8	122	108
COc1cc(C(=O)N2CCN(C(=O)c3cc(-c4ccccc4)n[nH]3)CC2)cc(OC)c1OC	5	-1	63*	6	0	2	97	89
CCCCN(CC(=O)NCc1ccc(F)cc1)C(=O)c1ccco1	15	-1	107	7	0	-1	.	.
C=C1CCC[C@]2(C)C[C@H]3OC(=O)C(CNCCN(CC)CC)[C@H]3CC12 (stereo not given in full)	29	2	56*	25	-2	4	96	95
COc1ccccc1OCc1cc(-c2ccccc2)no1	-65	2	87	-19	0	2	.	.
CC(=O)COc1nc2c(c(-c3ccco3)c1C#N)CCc1ccccc1-2	7	1	65*	-46	0	2	95	105
CC1(C)CC(NCc2cccc([N+](=O)[O-])c2)CC(C)(C)N1	-2	-1	62*	9	0	-4	112	88
CC1CCCCN1S(=O)(=O)c1ccc(C(=O)Nc2nnc(C3CC3)o2)cc1 (stereo not given)	30	1	91	11	-1	-2	97	102
COc1ccc(N2CC(C(=O)N/N=C/c3cc([N+](=O)[O-])ccc3O)CC2=O)cc1 (stereo not given)	?	1	90	-9	-2	-1	.	.
